pIC50: −log10 of the molar value. Values after ≈ are worked out from the molar mass of the structure shown. Each block holds one compound with its values, some of them ahead of it.
Columns and labels:
Leishmania donovani [1] = assay: Antiprotozoal activity against Leishmania donovani was determined; details: read-out: ED50
KB [2] = assay: Toxicity in Leishmania donovani infected KB cells; type: functional; details: Homo sapiens, read-out: ED50 (the source's name)
Summary of the method: (§1)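 Cytotoxicity was measured on KB cells, with podophyllotoxin as the reference drug.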

KB [3] = assay: Toxicity in Trypanosoma cruzi infected KB cells; type: functional; details: Homo sapiens, read-out: ED50 (the source's name); summary of the method: as §1
Leishmania donovani [4] = assay: Antiprotozoal activity against Leishmania donovani at a dose of 10 ug/mL.; type: functional
Summary of the method: (§2)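 Leishmania donovani strain L82 was tested against test compounds, with pentostam as the reference drug.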

Leishmania donovani [5] = assay: Antiprotozoal activity against Leishmania donovani at a dose of 30 ug/mL. Compound was toxic to host macrophages; type: functional; summary of the method: as §2
Leishmania donovani [6] = assay: Antiprotozoal activity against Leishmania donovani at a dose of 3 ug/mL.; type: functional; summary of the method: as §2
Trypanosoma cruzi [7] = assay: Antiprotozoal activity against Trypanosoma cruzi was determined; type: functional; details: read-out: ED50 (the source's name)
Summary of the method: (§3)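 Trypanosoma cruzi of the Lac Z strain was tested, with benznidazol as the reference drug.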

[8] = test system: Trypanosoma brucei rhodesiense; assay: Antiprotozoal activity against T. b. rhodesiense at a dose of 10 ug/mL.; type: functional
Summary of the method: (§4)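 Trypanosoma brucei rhodesiense strain STIB900 was tested, with pentamidine as the reference drug.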

[9] = test system: Trypanosoma brucei rhodesiense; assay: Antiprotozoal activity against T. b. rhodesiense at a dose of 1 ug/mL.; type: functional; summary of the method: as §4
[10] = test system: Trypanosoma brucei rhodesiense; assay: Antiprotozoal activity against T. b. rhodesiense at a dose of 3 ug/mL.; type: functional; summary of the method: as §4
[11] = test system: Trypanosoma brucei rhodesiense; assay: Antiprotozoal activity against T. b. rhodesiense was determined; type: functional; details: read-out: ED50 (the source's name); summary of the method: as §4
Trypanosoma cruzi [12] = assay: Antiprotozoal activity against Trypanosoma cruzi at a dose of 10 ug/mL.; type: functional; summary of the method: as §3
Trypanosoma cruzi [13] = assay: Antiprotozoal activity against Trypanosoma cruzi at a dose of 1 ug/mL.; type: functional; summary of the method: as §3
Trypanosoma cruzi [14] = assay: Antiprotozoal activity against Trypanosoma cruzi at a dose of 30 ug/mL. Compound was toxic to host macrophages; type: functional; summary of the method: as §3
Trypanosoma cruzi [15] = assay: Antiprotozoal activity against Trypanosoma cruzi at a dose of 3 ug/mL.; type: functional; summary of the method: as §3
KB [16] = assay: Toxicity in T. b. rhodesiense infected KB cells; type: functional; details: Homo sapiens, read-out: ED50 (the source's name); summary of the method: as §1
[17] = test system: Trypanosoma brucei rhodesiense; assay: Antiprotozoal activity against T. b. rhodesiense at a dose of 30 ug/mL
Prolyl endopeptidase = target: T1, Prolyl endopeptidase (Homo sapiens, UniProt P48147); assay: In vitro inhibitory activity determined against prolyl oligopeptidase (PO) in human; Moderately active
T1 sequence (P48147 whole entry): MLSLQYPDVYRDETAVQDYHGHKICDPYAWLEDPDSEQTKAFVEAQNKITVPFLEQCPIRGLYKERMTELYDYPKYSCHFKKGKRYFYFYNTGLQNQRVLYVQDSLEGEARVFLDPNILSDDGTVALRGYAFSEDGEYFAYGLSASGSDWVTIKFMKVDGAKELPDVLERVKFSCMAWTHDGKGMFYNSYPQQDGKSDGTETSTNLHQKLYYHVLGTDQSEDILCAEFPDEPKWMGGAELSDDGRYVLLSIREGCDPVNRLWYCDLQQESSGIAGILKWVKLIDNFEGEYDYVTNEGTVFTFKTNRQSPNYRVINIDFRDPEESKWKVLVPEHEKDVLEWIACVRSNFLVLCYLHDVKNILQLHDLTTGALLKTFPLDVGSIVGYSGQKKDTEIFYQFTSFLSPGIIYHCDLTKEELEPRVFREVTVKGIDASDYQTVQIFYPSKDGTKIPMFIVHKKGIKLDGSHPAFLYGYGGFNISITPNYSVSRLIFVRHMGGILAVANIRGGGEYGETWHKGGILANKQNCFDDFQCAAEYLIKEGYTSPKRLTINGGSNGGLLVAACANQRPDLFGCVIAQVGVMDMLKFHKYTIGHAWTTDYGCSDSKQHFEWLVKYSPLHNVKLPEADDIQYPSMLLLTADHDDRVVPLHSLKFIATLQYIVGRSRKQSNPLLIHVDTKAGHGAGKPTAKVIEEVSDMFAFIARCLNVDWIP

Leishmania donovani [18] = assay: Antiprotozoal activity against Leishmania donovani L82 was determined; type: functional; details: read-out: ED50 (the source's name); summary of the method: as §2
KB [19] = assay: Toxicity in T. b. rhodesiense STIB900 infected KB cells; type: functional; details: Homo sapiens, read-out: ED50 (the source's name); summary of the method: as §1
KB [20] = assay: Toxicity in Trypanosoma cruzi Lac Z infected KB cells; type: functional; details: Homo sapiens, read-out: ED50 (the source's name); summary of the method: as §1
KB [21] = assay: Toxicity in Leishmania donovani L82 infected KB cells; type: functional; details: Homo sapiens, read-out: ED50 (the source's name); summary of the method: as §1
Leishmania donovani [22] = assay: Antiprotozoal activity against Leishmania donovani L82 at a dose of 30 ug/mL. Compound was toxic to host macrophages; type: functional; summary of the method: as §2
Leishmania donovani [23] = assay: Antiprotozoal activity against Leishmania donovani L82 at a dose of 3 ug/mL.; type: functional; summary of the method: as §2
Leishmania donovani [24] = assay: Antiprotozoal activity against Leishmania donovani L82 at a dose of 10 ug/mL.; type: functional; summary of the method: as §2
Trypanosoma cruzi [25] = assay: Antiprotozoal activity against Trypanosoma cruzi Lac Z was determined; type: functional; details: read-out: ED50 (the source's name); summary of the method: as §3
[26] = test system: Trypanosoma brucei rhodesiense; assay: Antiprotozoal activity against T. b. rhodesiense STIB900 at a dose of 10 ug/mL.; type: functional; summary of the method: as §4
[27] = test system: Trypanosoma brucei rhodesiense; assay: Antiprotozoal activity against T. b. rhodesiense STIB900 at a dose of 1 ug/mL.; type: functional; summary of the method: as §4
[28] = test system: Trypanosoma brucei rhodesiense; assay: Antiprotozoal activity against T. b. rhodesiense STIB900 at a dose of 3 ug/mL.; type: functional; summary of the method: as §4
[29] = test system: Trypanosoma brucei rhodesiense; assay: Antiprotozoal activity against T. b. rhodesiense STIB900 was determined; type: functional; details: read-out: ED50 (the source's name); summary of the method: as §4
Trypanosoma cruzi [30] = assay: Antiprotozoal activity against Trypanosoma cruzi Lac Z at a dose of 1 ug/mL.; type: functional; summary of the method: as §3
Trypanosoma cruzi [31] = assay: Antiprotozoal activity against Trypanosoma cruzi Lac Z at a dose of 30 ug/mL. Compound was toxic to host macrophages; type: functional; summary of the method: as §3
Trypanosoma cruzi [32] = assay: Antiprotozoal activity against Trypanosoma cruzi Lac Z at a dose of 3 ug/mL.; type: functional; summary of the method: as §3
Trypanosoma cruzi [33] = assay: Antiprotozoal activity against Trypanosoma cruzi Lac Z at a dose of 10 ug/mL.; type: functional; summary of the method: as §3
[34] = test system: Trypanosoma brucei rhodesiense; assay: Antiprotozoal activity against T. b. rhodesiense STIB900 at a dose of 30 ug/mL

EC50 (Leishmania donovani [1]): 13.5 µg/mL (≈ 28.5 µM)
EC50 (Trypanosoma cruzi [7]): 6.7 µg/mL (≈ 14.1 µM)
EC50 [11]: 2.2 µg/mL (≈ 4.65 µM)
Structure (SMILES): O=C(c1cc(-c2ccccc2)on1)[C@@H]1CCCN1C(=O)[C@@H]1CCCN1C(=O)OCc1ccccc1
EC50 (KB [2]): 23 µg/mL (≈ 48.6 µM)
EC50 (KB [3]): 23 µg/mL (≈ 48.6 µM)
inhibition at 10 µg/mL (Leishmania donovani [4]): 1.8%
inhibition at 30 µg/mL (Leishmania donovani [5]): 100%
inhibition at 3 µg/mL (Leishmania donovani [6]): 0%
inhibition at 10 µg/mL [8]: 99.8%
inhibition at 1 µg/mL [9]: 7.7%
inhibition at 3 µg/mL [10]: 83.4%
inhibition at 10 µg/mL (Trypanosoma cruzi [12]): 59.9%
inhibition at 1 µg/mL (Trypanosoma cruzi [13]): 10.8%
inhibition at 30 µg/mL (Trypanosoma cruzi [14]): 86.7%
inhibition at 3 µg/mL (Trypanosoma cruzi [15]): 29%
EC50 (KB [16]): 23 µg/mL (≈ 48.6 µM)
inhibition at 30 µg/mL [17]: 99.9%

pIC50 (Prolyl endopeptidase): < 6.00
Structure (SMILES): COC(=O)c1onc(C(=O)[C@@H]2CCCN2C(=O)[C@@H]2CCCN2C(=O)OCc2ccccc2)c1C(=O)OC

EC50 (Leishmania donovani [18]): 13.1 µg/mL (≈ 24.7 µM)
EC50 (Trypanosoma cruzi [25]): 4.7 µg/mL (≈ 8.87 µM)
EC50 [29]: 5.5 µg/mL (≈ 10.4 µM)
Structure (SMILES): O=C(c1cc(COCc2ccccc2)on1)[C@@H]1CCCN1C(=O)[C@@H]1CCCN1C(=O)CCCc1ccccc1
EC50 (KB [19]): > 300 µg/mL
EC50 (KB [20]): > 300 µg/mL
EC50 (KB [21]): > 300 µg/mL
inhibition at 30 µg/mL (Leishmania donovani [22]): 100%
inhibition at 3 µg/mL (Leishmania donovani [23]): 0%
inhibition at 10 µg/mL (Leishmania donovani [24]): 6.9%
inhibition at 10 µg/mL [26]: 95.5%
inhibition at 1 µg/mL [27]: 0.9%
inhibition at 3 µg/mL [28]: 6.9%
inhibition at 1 µg/mL (Trypanosoma cruzi [30]): 16%
inhibition at 30 µg/mL (Trypanosoma cruzi [31]): 86.7%
inhibition at 3 µg/mL (Trypanosoma cruzi [32]): 42.6%
inhibition at 10 µg/mL (Trypanosoma cruzi [33]): 69.4%
inhibition at 30 µg/mL [34]: 99.9%

From ChEMBL document CHEMBL1136179, “Prolylisoxazoles: potent inhibitors of prolyloligopeptidase with antitrypanosomal activity” (Bioorg Med Chem Lett, 2003)
